“And” between values parts separate entries of the source, which are not always exact repeats. Identical values can stand only once. “Also recorded” adds a separate entry of the source.
Assays:
[1] = tested on: cardiac repolarization (QTc interval) in healthy volunteers; test: Thorough QT study: ANCOVA of QTcF versus time-matched placebo; type: in vivo, human; conditions: for QTcF Difference (Glasdegib‐Placebo) (90%CI) / QTcF LS Mean: N = 35
[2] = patient population, cited from earlier work
[3] = tested on: human ether‐à‐go‐go‐related gene (hERG) potassium channels; conditions: human embryonic kidney 293 cells; cited from earlier work
healthy volunteers = test: Safety and tolerability; type: in vivo, human
[4] = tested on: patients with advanced hematologic malignancies; conditions: cited from earlier work
[5] = Plasma glasdegib pharmacokinetics after single oral doses; type: in vivo, human; conditions: for AUCextrap / CL/F: fasted, n=35, arithmetic mean ± SD; for Cmax / half-life: human, plasma, po
How it was run: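 Healthy volunteers in a randomized, double-blind, 4-period crossover received single oral doses after an overnight fast (≥10 hours), with washout ≥6 days. Plasma was assayed by validated HPLC-MS/MS: calibration 3–3000 ng/mL with 1/concentration² weighting, LLOQ 3 ng/mL, samples stored at −70°C. Cmax, Tmax, AUClast, AUCinf, CL/F, apparent volume and terminal half-life were derived by noncompartmental analysis.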

[6] = tested on: cardiac repolarization (QTc interval) in healthy volunteers; test: Exposure-response; type: in vivo, human
[7] = glasdegib 150 mg single dose, 0.5 h postdose
[8] = glasdegib 150 mg single dose, 1 h postdose
[9] = glasdegib 150 mg single dose, 1.5 h postdose
[10] = glasdegib 150 mg single dose, 2 h postdose
[11] = glasdegib 150 mg single dose, 3 h postdose
[12] = glasdegib 150 mg single dose, 4 h postdose
[13] = glasdegib 150 mg single dose, 6 h postdose
[14] = glasdegib 150 mg single dose, 24 h postdose
[15] = glasdegib 300 mg single dose, 0.5 h postdose
[16] = glasdegib 300 mg single dose, 1 h postdose
[17] = glasdegib 300 mg single dose, 1.5 h postdose
[18] = glasdegib 300 mg single dose, 2 h postdose
[19] = glasdegib 300 mg single dose, 3 h postdose
[20] = glasdegib 300 mg single dose, 4 h postdose
[21] = glasdegib 300 mg single dose, 6 h postdose
[22] = glasdegib 300 mg single dose, 24 h postdose
[23] = glasdegib 150 mg single oral dose
[24] = glasdegib 300 mg single oral dose
[25] = moxifloxacin 400 mg single dose

Structure (SMILES): CN1CC[C@@H](NC(=O)Nc2ccc(C#N)cc2)C[C@@H]1c1nc2ccccc2[nH]1 [Glasdegib]
- highest 90%CI upper bound for the largest and placebo‐ and baseline‐adjusted QTcF change ([1]; glasdegib 150 mg (therapeutic plasma exposure), 4 hours postdose): 10.22 milliseconds
- upper bound of the 2‐sided 90%CIs for all time‐matched least‐squares mean differences in QTcF between glasdegib and placebo ([1]; glasdegib 150 mg and 300 mg single doses): < 20 milliseconds
- QTcF Difference (Glasdegib‐Placebo) (90%CI) [1, 7]: −0.09 (−2.28 to 2.09) Milliseconds
- QTcF LS Mean [1, 7]: 406.43 Milliseconds
- QTcF Difference (Glasdegib‐Placebo) (90%CI) [1, 8]: 2.07 (−0.11 to 4.25) Milliseconds
- QTcF LS Mean [1, 8]: 407.86 Milliseconds
- QTcF Difference (Glasdegib‐Placebo) (90%CI) [1, 9]: 5.17 (2.99‐7.35) Milliseconds
- QTcF LS Mean [1, 9]: 410.08 Milliseconds
- QTcF Difference (Glasdegib‐Placebo) (90%CI) [1, 10]: 5.98 (3.80‐8.16) Milliseconds
- QTcF LS Mean [1, 10]: 410.58 Milliseconds
- QTcF Difference (Glasdegib‐Placebo) (90%CI) [1, 11]: 7.76 (5.58‐9.95) Milliseconds
- QTcF LS Mean [1, 11]: 412.06 Milliseconds
- QTcF Difference (Glasdegib‐Placebo) (90%CI) [1, 12]: 8.03 (5.85‐10.22) Milliseconds
- QTcF LS Mean [1, 12]: 413.23 Milliseconds
- QTcF Difference (Glasdegib‐Placebo) (90%CI) [1, 13]: 5.11 (2.93‐7.29) Milliseconds
- QTcF LS Mean [1, 13]: 407.38 Milliseconds
- QTcF Difference (Glasdegib‐Placebo) (90%CI) [1, 14]: 5.92 (3.74‐8.10) Milliseconds
- QTcF LS Mean [1, 14]: 410.98 Milliseconds
- highest 90%CI upper bound for the largest, placebo‐ and baseline‐adjusted QTcF change ([1]; glasdegib 300 mg (supratherapeutic plasma exposure), 3 hours postdose): 15.61 milliseconds
- QTcF Difference (Glasdegib‐Placebo) (90%CI) [1, 15]: 0.65 (−1.53 to 2.83) Milliseconds
- QTcF LS Mean [1, 15]: 407.18 Milliseconds
- QTcF Difference (Glasdegib‐Placebo) (90%CI) [1, 16]: 5.14 (2.96‐7.32) Milliseconds
- QTcF LS Mean [1, 16]: 410.92 Milliseconds
- QTcF Difference (Glasdegib‐Placebo) (90%CI) [1, 17]: 9.84 (7.66‐12.02) Milliseconds
- QTcF LS Mean [1, 17]: 414.75 Milliseconds
- QTcF Difference (Glasdegib‐Placebo) (90%CI) [1, 18]: 11.06 (8.88‐13.24) Milliseconds
- QTcF LS Mean [1, 18]: 415.66 Milliseconds
- QTcF Difference (Glasdegib‐Placebo) (90%CI) [1, 19]: 13.43 (11.25‐15.61) Milliseconds
- QTcF LS Mean [1, 19]: 417.72 Milliseconds
- QTcF Difference (Glasdegib‐Placebo) (90%CI) [1, 20]: 13.41 (11.23‐15.59) Milliseconds
- QTcF LS Mean [1, 20]: 418.60 Milliseconds
- QTcF Difference (Glasdegib‐Placebo) (90%CI) [1, 21]: 10.82 (8.64‐13.00) Milliseconds
- QTcF LS Mean [1, 21]: 413.08 Milliseconds
- QTcF Difference (Glasdegib‐Placebo) (90%CI) [1, 22]: 8.91 (6.73‐11.09) Milliseconds
- QTcF LS Mean [1, 22]: 413.96 Milliseconds
- Therapeutic Steady‐State Cmax ([2]; 100 mg once daily): Therapeutic Steady‐State Cmax (1137 ng/mL)
- Supratherapeutic Steady‐State Cmax ([2]; 200 mg once daily): Supratherapeutic Steady‐State Cmax (2445 ng/mL)
- hERG potassium channel inhibition (in words) [3]: inhibit the human ether‐à‐go‐go‐related gene (hERG) potassium channels in a concentration‐dependent manner
- treatment‐emergent AEs (TEAEs), number (healthy volunteers; glasdegib 150 mg single dose): 25
- treatment‐related AEs (TRAEs), number (healthy volunteers; glasdegib 150 mg single dose): 20
- treatment‐emergent AEs (TEAEs), number (healthy volunteers; glasdegib 300 mg single dose): 26
- treatment‐related AEs (TRAEs), number (healthy volunteers; glasdegib 300 mg single dose): 20
- tolerability (in words) (healthy volunteers; single oral doses of 150 and 300 mg, healthy adult subjects): well tolerated
- QTc experienced by some patients ([4]; multiple dosing at 400 mg and 600 mg once daily): > 500 milliseconds
- maximum tolerated dose ([4]; single-agent, patients with advanced hematologic malignancies): 400 mg once daily
- AUCextrap [5, 23]: 0.6660 ± 0.30%
- CL/F [5, 23]: 10.37 ± 3.58 L/h
- AUCextrap [5, 24]: 0.4113 ± 0.19%
- CL/F [5, 24]: 10.09 ± 3.05 L/h
- Cmax ([5]; 150 mg): 1120 ± 388 ng/mL
- half-life ([5]; 150 mg): 15.8 ± 2.06 h
- Cmax ([5]; 300 mg): 2300 ± 651 ng/mL
- half-life ([5]; 300 mg): 15.5 ± 1.77 h
- dose proportionality of geometric mean AUCinf and Cmax ([5]; single oral doses of 150 and 300 mg): increased proportionally with dose
- PK/PD hysteresis (lag between plasma concentration and effect on QTc) ([6]; 150 and 300 mg single doses): No PK/PD hysteresis
- mean slope estimate describing the ∆QTcF‐concentration relationship ([6]; LME model): 0.005 ms/ng/mL
- effect on heart rate (change in RR interval, ∆RR versus concentration) ([6]; LME model of ∆RR versus glasdegib concentration): not to have a meaningful effect on heart rate; also recorded: relationship of negligible magnitude
- Slope Estimate From Final Model, ∆QTcF per ng/mL (95%CI) ([6]; QTcF, LME model): 0.005 (0.004‐0.006) Milliseconds per ng/mL
- Slope Estimate From Final Model, ∆QTcS per ng/mL (95%CI) ([6]; QTcS (study population-specific correction), LME model): 0.004 (0.003‐0.005) Milliseconds per ng/mL
- Model‐Derived ∆∆QTcS (90%CI) ([6]; Supratherapeutic Steady‐State Cmax (2445 ng/mL)): 11.89 (10.14‐13.64) Milliseconds
- Model‐Derived ∆∆QTcF (90%CI) ([6]; Supratherapeutic Steady‐State Cmax (2445 ng/mL), 200 mg once daily): 13.72 (11.95‐15.49) Milliseconds
- Model‐Derived ∆∆QTcS (90%CI) ([6]; Therapeutic Steady‐State Cmax (1137 ng/mL)): 6.55 (5.68‐7.43) Milliseconds
- Model‐Derived ∆∆QTcF (90%CI) ([6]; Therapeutic Steady‐State Cmax (1137 ng/mL), 100 mg once daily): 7.34 (6.46‐8.22) Milliseconds
- Model‐Derived ∆∆QTcF (90%CI) ([6]; Therapeutic Steady‐State Cmax (1137 ng/mL), 100 mg once daily, listed as glasdegib): 7.3 Milliseconds and 7.34 Milliseconds
- upper bound of the 90%CI of mean predicted ΔΔQTcF ([6]; mean therapeutic glasdegib Cmax): < 10 milliseconds
- upper bound of the 90%CI of mean predicted ΔΔQTcF ([6]; supratherapeutic glasdegib Cmax (twice the therapeutic dose)): < 20 milliseconds

Structure (SMILES): COc1c(N2C[C@@H]3CCCN[C@@H]3C2)c(F)cc2c(=O)c(C(=O)O)cn(C3CC3)c12 [Moxifloxacin]
- treatment‐emergent AEs (TEAEs), number (healthy volunteers; [25]): 27
- treatment‐related AEs (TRAEs), number (healthy volunteers; [25]): 23

Reference: PMC7983888 (Clinical Pharmacology in Drug Development, 2020)
